Assay [1] in a line: Inhibition of Staphylococcus aureus MraY by fluorescence assay. The method in brief:
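Purified S. aureus MraY was given UDP-MurNAc-dansylpentapeptide as substrate. Formation of dansylated lipid I was followed by fluorescence enhancement (excitation 355 nm, emission 535 nm).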

The subject of assay [2] is Pseudomonas aeruginosa. Put plainly: Antibacterial activity against clinical isolate Pseudomonas aeruginosa SR27156 assessed as growth inhibition after 20 hrs by microdilution method. It is filed as functional. The following applies: SR27156, 20 h. Summed up: (§1)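 Broth microdilution per CLSI in cation-adjusted Mueller-Hinton broth, using serial 2-fold compound dilutions. Each strain was inoculated at 5 × 10⁴ CFU per well in 0.1 mL. Plates were incubated at 35 °C for 20 h, and the MIC was then scored.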

Assay [3] relates to Pseudomonas aeruginosa. As to the kind of experiment: Antibacterial activity against Pseudomonas aeruginosa ATCC 27853 assessed as growth inhibition after 20 hrs by microdilution method. It is filed as functional. As to conditions: ATCC 27853, 20 h. The method in brief: as §1
In assay [4] the test system is Pseudomonas aeruginosa. Put plainly: Antibacterial activity against Pseudomonas aeruginosa YY165 deltamexB mutant assessed as growth inhibition after 20 hrs by microdilution method. It is filed as functional. The following applies: YY165, 20 h. Summed up:
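Broth microdilution per CLSI in cation-adjusted Mueller–Hinton broth; serial 2-fold compound dilutions inoculated with 5 × 10⁴ CFU per well (0.1 mL), incubated 35 °C for 20 h, then MIC scored. Strain YY165 is a MexB deletion mutant lacking the inner-membrane transporter of the MexAB-OprM efflux system.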

The test system of assay [5] is Pseudomonas aeruginosa. Put plainly: Antibacterial activity against Pseudomonas aeruginosa ATCC 25619 assessed as growth inhibition after 20 hrs by microdilution method. In kind it is functional. The following applies: ATCC 25619, 20 h. The method in brief:
as §1

Assay [6] has as its system Pseudomonas aeruginosa. Put plainly: Antibacterial activity against Pseudomonas aeruginosa PAO1 assessed as growth inhibition after 20 hrs by microdilution method. In kind it is functional. As to conditions: PAO1, 20 h. Summed up:
as §1

Structures are written as SMILES. Values after ≈ are worked out from the molar mass of the structure shown.

In assay [1], `CCCCCCCCCCCCCCC[C@H](NC(=O)c1ccncc1)C(=O)NCCCN[C@H](C(=O)O)[C@H](O[C@@H]1O[C@H](CN)[C@@H](O)[C@H]1O)[C@H]1O[C@@H](n2ccc(=O)[nH]c2=O)[C@H](O)[C@@H]1O` showed a 50% inhibitory concentration (IC50) of 8.1 nM. Also, the minimum inhibitory concentration (MIC) is greater than 64 mg/L in assay [2]; greater than 64 mg/L in assay [3]; greater than 64 mg/L in assay [4]; 64 mg/L (≈ 72.9 µM) in assay [5]; greater than 64 mg/L in assay [6].

In assay [1], `CCCCCCCCCCCCCC(=O)N[C@@H](CCCNC(=N)N)C(=O)NCCCN[C@H](C(=O)O)[C@H](O[C@@H]1O[C@H](CN)[C@@H](O)[C@H]1O)[C@H]1O[C@@H](n2ccc(=O)[nH]c2=O)[C@H](O)[C@@H]1O` had an IC50 of 2.1 nM. Moreover, the minimum inhibitory concentration (MIC) in assay [2] was found to be 16 mg/L (≈ 18.3 µM); in assay [3], 32 mg/L (≈ 36.7 µM); in assay [4], 16 mg/L (≈ 18.3 µM); in assay [5], 16 mg/L (≈ 18.3 µM); in assay [6], 32 mg/L (≈ 36.7 µM).

In the case of `CCCCCCCCCCCCCCC[C@H](NC(=O)c1cccnc1)C(=O)NCCCN[C@H](C(=O)O)[C@H](O[C@@H]1O[C@H](CN)[C@@H](O)[C@H]1O)[C@H]1O[C@@H](n2ccc(=O)[nH]c2=O)[C@H](O)[C@@H]1O`, 9.6 nM corresponded to half-maximal inhibition in assay [1] (IC50). For the same compound, the MIC in assay [2] was greater than 64 mg/L; in assay [3] it was greater than 64 mg/L; in assay [4], greater than 64 mg/L; in assay [5], 64 mg/L (≈ 72.9 µM); in assay [6] it was greater than 64 mg/L.

Turning to `N=C(N)NCCCCCC(=O)NCCCCCC(=O)NCCCN[C@H](C(=O)O)[C@H](O[C@@H]1O[C@H](CN)[C@@H](O)[C@H]1O)[C@H]1O[C@@H](n2ccc(=O)[nH]c2=O)[C@H](O)[C@@H]1O`, the half-maximal inhibitory concentration (IC50) in assay [1] worked out at 1490 nM. For the same compound, the minimum inhibitory concentration (MIC) in assay [2], in assay [3], in assay [4], in assay [5] and in assay [6] was greater than 64 mg/L throughout.

For `CCCCCCCCCCCCCCC[C@H](NC(=O)[C@H](CCCN)NC(=O)N[C@H](C(=O)O)C(C)C)C(=O)NCCCN[C@H](C(=O)O)[C@H](O[C@@H]1O[C@H](CN)[C@@H](O)[C@H]1O)[C@H]1O[C@@H](n2ccc(=O)[nH]c2=O)[C@H](O)[C@@H]1O`, the IC50 in assay [1] was determined as 0.8 nM. Also, the MIC in assay [2], in assay [3], in assay [4], in assay [5] and in assay [6] was greater than 64 mg/L each time.

`CC(C)CCCC(=O)N[C@@H](CCCNC(=N)N)C(=O)NCCCN[C@H](C(=O)O)[C@H](O[C@@H]1O[C@H](CN)[C@@H](O)[C@H]1O)[C@H]1O[C@@H](n2ccc(=O)[nH]c2=O)[C@H](O)[C@@H]1O` registered an IC50 in assay [1] of 225 nM. Further, the MIC in assay [2], in assay [3], in assay [4], in assay [5] and in assay [6] was greater than 64 mg/L in each case.

Compound `CCCCCCCCCCCCCCC[C@H](NC(=O)[C@H](CCCNC(=N)N)NC(=O)N[C@H](C(=O)O)C(C)C)C(=O)NCCCN[C@H](C(=O)O)[C@H](O[C@@H]1O[C@H](CN)[C@@H](O)[C@H]1O)[C@H]1O[C@@H](n2ccc(=O)[nH]c2=O)[C@H](O)[C@@H]1O` returned an IC50 in assay [1] of 0.7 nM. Besides, the minimum inhibitory concentration (MIC) in assay [2], in assay [3], in assay [4], in assay [5] and in assay [6] was greater than 64 mg/L throughout.

Turning to `CCCCCCCCCCCCCCC[C@H](NC(=O)[C@@H](NC(=O)N[C@H](C(=O)O)C(C)C)[C@H]1CCNC(=N)N1)C(=O)NCCCN[C@H](C(=O)O)[C@H](O[C@@H]1O[C@H](CN)[C@@H](O)[C@H]1O)[C@H]1O[C@@H](n2ccc(=O)[nH]c2=O)[C@H](O)[C@@H]1O`, the IC50 in assay [1] amounted to 0.8 nM. The minimum inhibitory concentration (MIC) in assay [2], in assay [3], in assay [4], in assay [5] and in assay [6] was greater than 64 mg/L each time.

Turning to `C[C@@H](O)[C@H]1C(=O)N2C(C(=O)O)=C(S[C@@H]3CN[C@H](CNS(N)(=O)=O)C3)[C@H](C)[C@H]12` [DORIPENEM], the MIC in assay [2] was determined as 0.031 mg/L (≈ 0.0737 µM); in assay [3], 0.5 mg/L (≈ 1.19 µM); in assay [4], 0.25 mg/L (≈ 0.595 µM); in assay [5] it was 0.063 mg/L (≈ 0.15 µM); in assay [6] it was 0.5 mg/L (≈ 1.19 µM).

Turning to `CCCCCCCCCCCCCCC[C@H](NC(C)=O)C(=O)NCCCN[C@H](C(=O)O)[C@H](O[C@@H]1O[C@H](CN)[C@@H](O)[C@H]1O)[C@H]1O[C@@H](n2ccc(=O)[nH]c2=O)[C@H](O)[C@@H]1O`, the half-inhibitory concentration (IC50) in assay [1] turned out to be 2.7 nM. The MIC in assay [2] is 64 mg/L (≈ 78.5 µM); in assay [3], greater than 64 mg/L; in assay [4], 32 mg/L (≈ 39.3 µM); in assay [5], 32 mg/L (≈ 39.3 µM); in assay [6], 64 mg/L (≈ 78.5 µM).

For the compound `CCCCCCCCCCCCCCC[C@H](NC(=O)[C@@H](NC(=O)OCc1ccccc1)[C@@H]1CCNC(=N)N1)C(=O)NCCCN[C@H](C(=O)O)[C@H](O[C@@H]1O[C@H](CN)[C@@H](O)[C@H]1O)[C@H]1O[C@@H](n2ccc(=O)[nH]c2=O)[C@H](O)[C@@H]1O`, half-maximal inhibition in assay [1] (IC50) required 4.2 nM. In addition, the MIC in assay [2], in assay [3], in assay [4], in assay [5] and in assay [6] was greater than 64 mg/L in each case.

In the case of `CCCCCCCCCCCCCCC[C@H](NC(=O)[C@@H](N)[C@@H]1CCNC(=N)N1)C(=O)NCCCN[C@H](C(=O)O)[C@H](O[C@@H]1O[C@H](CN)[C@@H](O)[C@H]1O)[C@H]1O[C@@H](n2ccc(=O)[nH]c2=O)[C@H](O)[C@@H]1O`, the IC50 in assay [1] came out at 2.4 nM. The MIC in assay [2] was 64 mg/L (≈ 69 µM); in assay [3] it was greater than 64 mg/L; in assay [4] it was 32 mg/L (≈ 34.5 µM); in assay [5] it was greater than 64 mg/L; in assay [6], greater than 64 mg/L.

`CCCCCCCCCCC(=O)N[C@@H](CCCNC(=N)N)C(=O)NCCCN[C@H](C(=O)O)[C@H](O[C@@H]1O[C@H](CN)[C@@H](O)[C@H]1O)[C@H]1O[C@@H](n2ccc(=O)[nH]c2=O)[C@H](O)[C@@H]1O` came in with an IC50 in assay [1] of 9.8 nM. Besides, the minimal inhibitory concentration (MIC) was greater than 64 mg/L in assay [2]; greater than 64 mg/L in assay [3]; greater than 64 mg/L in assay [4]; 32 mg/L (≈ 38.6 µM) in assay [5]; greater than 64 mg/L in assay [6].

In turn, `CCCCCCCCCCCCCCCCNC(=O)[C@@H](NCCCNC(=O)[C@@H](N)CCCNC(=N)N)[C@H](O[C@@H]1O[C@H](CN)[C@@H](O)[C@H]1O)[C@H]1O[C@@H](n2ccc(=O)[nH]c2=O)[C@H](O)[C@@H]1O` returned a 50% inhibitory concentration (IC50) in assay [1] of 12.2 nM. Further, the MIC in assay [2] is 16 mg/L (≈ 18.1 µM); in assay [3], 16 mg/L (≈ 18.1 µM); in assay [4], 16 mg/L (≈ 18.1 µM); in assay [5], 16 mg/L (≈ 18.1 µM); in assay [6], 32 mg/L (≈ 36.2 µM).

The compound `CCCCCCCCCCCCCCC[C@H](NC(=O)[C@@H](N)CCCNC(=N)N)C(=O)NCCCN[C@H](C(=O)O)[C@H](O[C@@H]1O[C@H](CN)[C@@H](O)[C@H]1O)[C@H]1O[C@@H](n2ccc(=O)[nH]c2=O)[C@H](O)[C@@H]1O` showed a half-maximal inhibitory concentration (IC50) in assay [1] of 2.2 nM. Besides, the MIC is 16 mg/L (≈ 17.2 µM) in assay [2]; 32 mg/L (≈ 34.4 µM) in assay [3]; 8 mg/L (≈ 8.61 µM) in assay [4]; 8 mg/L (≈ 8.61 µM) in assay [5]; 16 mg/L (≈ 17.2 µM) in assay [6].

The values above are taken from ChEMBL document CHEMBL3286247, “Expansion of Antibacterial Spectrum of Muraymycins toward Pseudomonas aeruginosa” (ACS Med Chem Lett, 2014).
